In ChEMBL document CHEMBL1255304, “In vitro phenotypic susceptibility of human immunodeficiency virus type 2 clinical isolates to protease inhibitors” (Antimicrob Agents Chemother, 2008):

Legend:
[1] = system: Human immunodeficiency virus 2; assay: Antiviral activity against HIV 2 subtype B clinical isolate expressing 14Y-19P-33I-61N-71I-75M-84V-90M protease gene sequence from HIV2 infected patient plasma and PBMC obtained at T1 during compound treatment measured after 13 months; type: functional, organism-based; conditions: Human immunodeficiency virus 2, subtype B\r\n
Method in brief: (§1)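 Virus isolated by PBMC coculture from patient samples taken before (T0) or during (T1, T2) protease inhibitor exposure, with protease genes sequenced from plasma and PBMC isolates. Susceptibility was tested in the ANRS PBMC assay, and the 50% inhibitory concentration (IC50) was reported.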

[2] = system: Human immunodeficiency virus 2; assay: Antiviral activity against HIV 2 subtype A clinical isolate expressing 10V/I-40D-43I-56V-70K-82F-84V-89V-90M protease gene sequence from HIV2 infected patient plasma and PBMC obtained at T2 during compound treatment measured after 3 months; type: functional, organism-based; conditions: Human immunodeficiency virus 2, subtype A; method in brief: as §1
[3] = system: Human immunodeficiency virus 2; assay: Antiviral activity against HIV 2 subtype B clinical isolate expressing 12Q-14R-17G/D-19P-61N-62I-92A protease gene sequence from HIV2 infected patient plasma and PBMC obtained before compound treatment measured after 13 months; type: functional, organism-based; conditions: Human immunodeficiency virus 2, subtype B\r\n; method in brief: as §1
[4] = (§2) Antiviral activity against Human immunodeficiency virus type 1 (BRU ISOLATE) after […]; type: functional; conditions: Human immunodeficiency virus 1
[5] = system: Human immunodeficiency virus type 1 (BRU ISOLATE); assay: as §2; type: functional
[6] = system: Human immunodeficiency virus 2; assay: Antiviral activity against HIV 2 subtype A clinical isolate expressing 14H-40D-70K-72R/K-91T/S protease gene sequence from HIV2 infected patient plasma and PBMC obtained before compound treatment measured after 13 months; type: functional, organism-based; conditions: Human immunodeficiency virus 2, subtype A; method in brief: as §1
[7] = system: Human immunodeficiency virus 2; assay: Antiviral activity against HIV 2 subtype A clinical isolate expressing 10I-40D-43I-70K-82F-84V-85L-89V-90M-91T/L-98N/K protease gene sequence from HIV2 infected patient plasma and PBMC obtained at T1 during compound treatment measured after 13 months; type: functional, organism-based; conditions: Human immunodeficiency virus 2, subtype A; method in brief: as §1
[8] = system: Human immunodeficiency virus 2; assay: Antiviral activity against HIV 2 subtype A clinical isolate expressing 10I-17D-40D-43I-46V-66V/A-70R/K protease gene sequence from HIV2 infected patient plasma and PBMC obtained before compound treatment measured after 13 months; type: functional, organism-based; conditions: Human immunodeficiency virus 2, subtype A; method in brief: as §1
[9] = system: Human immunodeficiency virus 2; assay: Antiviral activity against HIV 2 subtype H expressing 10I-40P-41Y-60H-63N-70T-73G-89L-92E protease gene sequence from HIV2 infected patient plasma and PBMC obtained before compound treatment measured after 13 months; type: functional, organism-based; conditions: Human immunodeficiency virus 2, subtype H; method in brief: as §1
[10] = system: Human immunodeficiency virus 2; assay: Antiviral activity against HIV 2 subtype B clinical isolate expressing 12T-14Y-19P-40N-41D-61N-62I-96S-99L protease gene sequence from HIV2 infected patient plasma and PBMC obtained before compound treatment measured after 13 months; type: functional, organism-based; conditions: Human immunodeficiency virus 2, subtype B\r\n; method in brief: as §1
[11] = system: Human immunodeficiency virus 2; assay: Antiviral activity against HIV 2 subtype A clinical isolate expressing 5L/F-14Y/H-17G/D-43T-54I/M-62V/A-70R/K-71I protease gene sequence from HIV2 infected patient plasma and PBMC obtained at T1 during compound treatment measured after 13 months; type: functional, organism-based; conditions: Human immunodeficiency virus 2, subtype A; method in brief: as §1
[12] = system: Human immunodeficiency virus 2; assay: Antiviral activity against HIV 2 subtype A clinical isolate expressing 10I-17D-40D-43I-45K/R-46V-54M-64I/V-69K/R-71V/I-90M protease gene sequence from HIV2 infected patient plasma and PBMC obtained at T1 during compound treatment measured after 13 months; type: functional, organism-based; conditions: Human immunodeficiency virus 2, subtype A; method in brief: as §1
[13] = system: Human immunodeficiency virus 2; assay: Antiviral activity against HIV 2 subtype A clinical isolate expressing 14H-60K/N-65E protease gene sequence from HIV2 infected patient plasma and PBMC obtained before compound treatment measured after 13 months; type: functional, organism-based; conditions: Human immunodeficiency virus 2, subtype A; method in brief: as §1
[14] = system: Human immunodeficiency virus 2; assay: Antiviral activity against HIV 2 subtype A clinical isolate expressing 14H-17D-43T-68N/D protease gene sequence from HIV2 infected patient plasma and PBMC obtained before compound treatment measured after 13 months; type: functional, organism-based; conditions: Human immunodeficiency virus 2, subtype A; method in brief: as §1
[15] = system: Human immunodeficiency virus 2; assay: Antiviral activity against HIV 2 subtype B clinical isolate expressing 14Y-61N-99L protease gene sequence from HIV2 infected patient plasma and PBMC obtained before compound treatment measured after 13 months; type: functional, organism-based; conditions: Human immunodeficiency virus 2, subtype B\r\n; method in brief: as §1
[16] = system: Human immunodeficiency virus 2; assay: Antiviral activity against HIV 2 subtype A clinical isolate expressing 54M-65E-71I-74N-90M protease gene sequence from HIV2 infected patient plasma and PBMC obtained at T1 during compound treatment measured after 13 months; type: functional, organism-based; conditions: Human immunodeficiency virus 2, subtype A; method in brief: as §1
[17] = system: Human immunodeficiency virus 2; assay: Antiviral activity against HIV 2 subtype B clinical isolate expressing 14Y-19P-61N-64V-71I-90M-95I protease gene sequence from HIV2 infected patient plasma and PBMC obtained at T2 during compound treatment measured after 3 months; type: functional, organism-based; conditions: Human immunodeficiency virus 2, subtype B\r\n; method in brief: as §1
[18] = system: Human immunodeficiency virus 2; assay: Antiviral activity against Human immunodeficiency virus type 2 (ISOLATE ROD) after 13 months; type: functional, organism-based; conditions: Human immunodeficiency virus 2, ISOLATE ROD
Method in brief: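 Reference strain ROD was tested in the ANRS PBMC assay alongside the clinical isolates, and the 50% inhibitory concentration (IC50) was reported.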

[19] = system: Human immunodeficiency virus 2; assay: Antiviral activity against HIV 2 subtype H expressing 10I-34E-40P-41Y-60H-63N-70T-73G-82F-89L-92E protease gene sequence from HIV2 infected patient plasma and PBMC obtained at T1 during compound treatment measured after 13 months; type: functional, organism-based; conditions: Human immunodeficiency virus 2, subtype H; method in brief: as §1

## CC(C)CN(C[C@@H](O)[C@H](Cc1ccccc1)NC(=O)O[C@H]1CCOC1)S(=O)(=O)c1ccc(N)cc1 [AMPRENAVIR]
[1]
  IC50: 14 µM
  IC90: 110 µM
[2]
  IC50: 12 µM
  IC90: 95 µM
[3]
  IC50: 0.4 µM
  IC90: 2.8 µM
[4]
  IC50: 0.02 µM
[5]
  IC90: 0.2 µM
[6]
  IC50: 0.3 µM
  IC90: 1.6 µM
[7]
  IC50: 12 µM
  IC90: 96 µM
[8]
  IC50: 0.4 µM
  IC90: 3.5 µM
[9]
  IC50: 0.9 µM
  IC90: 2.7 µM
[10]
  IC50: 0.4 µM
  IC90: 2.4 µM
[11]
  IC50: 4.4 µM
  IC90: 13 µM
[12]
  IC50: 9.5 µM
  IC90: 31 µM
[13]
  IC50: 0.9 µM
  IC90: 6.8 µM
[14]
  IC50: 0.6 µM
  IC90: 3.8 µM
[15]
  IC50: 0.6 µM
  IC90: 4.6 µM
[16]
  IC50: 4 µM
  IC90: 60 µM
[17]
  IC50: 17 µM
  IC90: 140 µM
[18]
  IC50: 0.6 µM
  IC90: 4.6 µM
[19]
  IC50: 10 µM
  IC90: 82 µM
